Data published in ChEMBL document CHEMBL2146456, “Identification and characterization of GABA(A) receptor modulatory diterpenes from Biota orientalis that decrease locomotor activity in mice” (J Nat Prod, 2011).

Tests used:
Type in all cases: cell-based
[1] = tested on: Oocyte; assay: Allosteric modulation of gamma-aminobutyric acid receptor A alpha1beta2gamma2S expressed in Xenopus oocytes assessed as potentiation of GABA-mediated chloride current at 10 uM by voltage clamp analysis relative to control
Outline: (§1)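 Oocytes were injected with α1β2γ2S, α1β3γ2S, α2β2γ2S, α3β2γ2S or α5β2γ2S cRNAs at a 1:1:10 ratio. Two-electrode voltage clamp was run 1–5 days post-injection in HEPES-buffered saline at pH 7.4. Compounds in GABA EC5–10 (3–10 μM) were given by automated fast perfusion: screening at 10 and 100 μM (n = 2), otherwise concentration series. Potentiation = I(GABA+Comp)/IGABA − 1, with nonlinear regression fits.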

[2] = tested on: Oocyte; assay: Allosteric modulation of gamma-aminobutyric acid receptor A alpha1beta2gamma2S expressed in Xenopus oocytes assessed as potentiation of GABA-mediated chloride current at 100 uM by voltage clamp analysis relative to control; outline: as §1
[3] = Allosteric modulation of gamma-aminobutyric acid receptor A alpha1beta2gamma2S expressed in Xenopus oocytes assessed as potentiation of GABA-mediated chloride current by voltage clamp analysis; settings: Oocyte; outline: as §1
[4] = tested on: Oocyte; assay: Allosteric modulation of gamma-aminobutyric acid receptor A alpha1beta2gamma2S expressed in Xenopus oocytes assessed as potentiation of GABA-mediated chloride current at 0.1 to 500 uM by voltage clamp analysis relative to control
Outline: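 Two-electrode voltage clamp on Xenopus oocytes injected with α1, β2, γ2S cRNA at a 1:1:10 ratio, recorded on days 1–5 at a holding potential of […]. Bath: 90 mM NaCl, 1 mM KCl, 1 mM MgCl2, 1 mM CaCl2, 5 mM HEPES pH 7.4. Compound was co-applied by fast perfusion with GABA EC5-10 (typically 3–10 μM). Potentiation was calculated as I(GABA+Comp)/IGABA − 1, and concentration-response curves were fitted by nonlinear regression.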

## C=C[C@]1(C)C=C2CC[C@H]3[C@](C)(C=O)[C@@H](O)CC[C@]3(C)[C@H]2CC1
[1]
  Imax: 3.8%
[2]
  Imax: 3%

## Cc1nnc2n1-c1ccc(Cl)cc1C(c1ccccc1Cl)=NC2 [TRIAZOLAM]
[3]
  EC50: 0.022 µM
[4]
  Imax: 253%

## CC(C)c1c(O)ccc2c1CC[C@H]1C(C)(C)CCC[C@]21C
[1]
  Imax: -10.6%
[2]
  Imax: -15.1%

## CCc1cc2c(s1)N(C)C(=O)CN=C2c1ccccc1Cl [CLOTIAZEPAM]
[3]
  EC50: 0.184 µM
[4]
  Imax: 260%

## C=C1CC[C@@H]2[C@](C)(CCC[C@]2(C)C(=O)OC)[C@H]1CCC1=CCOC1=O
[1]
  Imax: -13.4%
[2]
  Imax: -13.1%
